# pIC50: −log10 of the molar value. Activity calls are given as the source filed them. The calls are words filed in the database; no cut-off is given here.
# Key:
# [1] = target: Plasminogen activator inhibitor 1 (Homo sapiens) (UniProt P05121); assay: Inhibition of EGF-induced […] PAI-1 in human MDA-MB-231 cells at 1 uM by ELISA; format: cell-based
# In short: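 MDA-MB-231 cells treated at 1µM for 24 h with or without EGF. PAI-1 in conditioned medium measured by ELISA.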
# MCF7 [2] = assay: Antiproliferative activity against human […] cells at 2.5 to 7.5 uM by annexin V-FITC/propidium iodide staining-based flow cytometric analysis; format: functional, cell-based
# [3] = target: Epidermal growth factor receptor (Homo sapiens) (UniProt P00533); assay: Inhibition of EGF-induced EGFR phosphorylation at Tyr1068 in human MDA-MB-231 cells at 0.5 uM by ELISA; format: cell-based
# Chain of Epidermal growth factor receptor (Homo sapiens) (P00533 whole entry): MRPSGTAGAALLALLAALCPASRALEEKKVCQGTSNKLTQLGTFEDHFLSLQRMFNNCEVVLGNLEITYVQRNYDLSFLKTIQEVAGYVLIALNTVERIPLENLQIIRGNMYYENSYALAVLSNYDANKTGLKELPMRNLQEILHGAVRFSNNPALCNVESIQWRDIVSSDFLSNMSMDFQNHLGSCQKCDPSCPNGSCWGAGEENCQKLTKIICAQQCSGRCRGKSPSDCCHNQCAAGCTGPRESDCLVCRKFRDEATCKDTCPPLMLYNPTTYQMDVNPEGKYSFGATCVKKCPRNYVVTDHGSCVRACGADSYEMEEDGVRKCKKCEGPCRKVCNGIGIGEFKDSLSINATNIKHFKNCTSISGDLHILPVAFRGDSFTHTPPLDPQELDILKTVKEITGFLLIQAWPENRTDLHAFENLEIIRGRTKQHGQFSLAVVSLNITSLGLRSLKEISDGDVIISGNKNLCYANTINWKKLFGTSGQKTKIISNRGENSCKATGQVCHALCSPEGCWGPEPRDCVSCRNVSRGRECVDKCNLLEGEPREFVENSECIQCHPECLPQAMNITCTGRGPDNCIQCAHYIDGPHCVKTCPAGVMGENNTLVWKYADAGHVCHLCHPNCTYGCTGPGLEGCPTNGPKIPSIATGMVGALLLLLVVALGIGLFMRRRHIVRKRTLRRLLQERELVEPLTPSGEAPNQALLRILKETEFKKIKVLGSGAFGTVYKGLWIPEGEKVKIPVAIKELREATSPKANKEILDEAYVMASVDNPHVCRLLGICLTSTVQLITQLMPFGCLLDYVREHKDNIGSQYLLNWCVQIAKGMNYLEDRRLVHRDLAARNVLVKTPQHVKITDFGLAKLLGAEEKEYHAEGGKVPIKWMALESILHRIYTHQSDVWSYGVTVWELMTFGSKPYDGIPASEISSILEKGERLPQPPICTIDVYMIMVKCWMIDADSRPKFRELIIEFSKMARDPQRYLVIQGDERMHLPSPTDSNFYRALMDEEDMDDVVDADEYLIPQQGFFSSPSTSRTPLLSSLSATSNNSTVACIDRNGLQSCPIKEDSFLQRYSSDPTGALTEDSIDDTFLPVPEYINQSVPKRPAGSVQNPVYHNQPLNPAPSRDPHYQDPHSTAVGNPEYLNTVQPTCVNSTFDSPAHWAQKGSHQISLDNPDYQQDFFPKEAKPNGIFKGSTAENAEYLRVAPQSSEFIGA
# In short: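 MDA-MB-231 cells pretreated 1 h in serum-free medium, then EGF-stimulated for 15 min and lysed. Equal lysate protein (Bradford) assayed by ELISA kits for p-EGFR (Tyr1068, Tyr845, Tyr1173) and p-HER2. Absorbance read at 450 nm, normalized to total EGFR or HER2.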
# MCF7 [4] = assay: Inhibition of VEGF expression in human MCF7 cells at 5 uM by ELISA; format: functional, cell-based
# MDA-MB-231 [5] = assay: Inhibition of mammosphere formation in human MDA-MB-231 cells at 5 to 20 uM after 8 days; format: functional, cell-based
# In short: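 Single cells were plated in ultralow-attachment plates at 100,000 viable cells/ml for primary culture and 5,000 cells/ml for passages. Spheres formed over 7–10 days in serum-free MEBM containing compound, with salinomycin as comparator. Primary spheres were trypsin-dissociated for serial passage. Sphere number was counted manually and verified by two independent observers blinded to treatment.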
# [6] = target: RAF proto-oncogene serine/threonine-protein kinase (Homo sapiens) (UniProt P04049); assay: Inhibition of c-RAF (unknown origin) at 10 uM
# Chain of RAF proto-oncogene serine/threonine-protein kinase (Homo sapiens) (P04049 whole entry): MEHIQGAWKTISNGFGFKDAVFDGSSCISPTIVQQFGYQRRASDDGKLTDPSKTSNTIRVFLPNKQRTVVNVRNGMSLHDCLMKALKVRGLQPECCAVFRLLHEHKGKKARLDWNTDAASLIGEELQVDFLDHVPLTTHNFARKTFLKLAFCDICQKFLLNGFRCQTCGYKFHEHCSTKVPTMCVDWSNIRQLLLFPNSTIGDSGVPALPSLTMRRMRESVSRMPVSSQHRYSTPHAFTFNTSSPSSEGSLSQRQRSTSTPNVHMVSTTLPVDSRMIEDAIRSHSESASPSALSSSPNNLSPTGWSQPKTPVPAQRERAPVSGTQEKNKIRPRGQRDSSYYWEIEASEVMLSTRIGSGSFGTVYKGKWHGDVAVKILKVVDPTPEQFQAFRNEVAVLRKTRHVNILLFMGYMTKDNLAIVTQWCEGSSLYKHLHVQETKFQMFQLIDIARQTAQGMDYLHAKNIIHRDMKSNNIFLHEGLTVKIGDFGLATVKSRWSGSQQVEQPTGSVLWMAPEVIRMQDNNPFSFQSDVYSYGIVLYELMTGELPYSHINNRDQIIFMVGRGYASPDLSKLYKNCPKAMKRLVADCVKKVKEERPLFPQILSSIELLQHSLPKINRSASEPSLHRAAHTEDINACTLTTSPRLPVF
# In short: (§1)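 Cell-free kinase profiling was run as a standard 33P-ATP-based in vitro kinase assay.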
# MDA-MB-231 [7] = assay: Induction of apoptosis in human […] MDA-MB-231 cells assessed as increase in Bax to Bcl2 ratio at 5 uM after 24 hrs by immunoblotting analysis; format: functional, cell-based
# [8] = target: RAC-alpha serine/threonine-protein kinase (Homo sapiens) (UniProt P31749); assay: Inhibition of EGF-induced AKT phosphorylation in human MCF7 cells at 1 uM by ELISA; format: cell-based
# Chain of RAC-alpha serine/threonine-protein kinase (Homo sapiens) (P31749 whole entry): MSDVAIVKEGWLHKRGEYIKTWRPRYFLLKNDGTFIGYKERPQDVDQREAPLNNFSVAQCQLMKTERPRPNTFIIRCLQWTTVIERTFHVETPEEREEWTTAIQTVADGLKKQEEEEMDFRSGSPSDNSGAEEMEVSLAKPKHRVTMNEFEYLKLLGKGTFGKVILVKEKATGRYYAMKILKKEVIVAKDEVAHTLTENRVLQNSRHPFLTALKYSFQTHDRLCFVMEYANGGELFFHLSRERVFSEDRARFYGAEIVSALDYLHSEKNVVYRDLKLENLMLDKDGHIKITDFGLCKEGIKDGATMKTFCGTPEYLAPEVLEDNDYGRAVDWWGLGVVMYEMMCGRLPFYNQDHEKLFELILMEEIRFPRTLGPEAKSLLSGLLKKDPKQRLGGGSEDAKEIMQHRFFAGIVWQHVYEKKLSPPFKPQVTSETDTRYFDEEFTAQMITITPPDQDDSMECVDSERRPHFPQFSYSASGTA
# [9] = target: Proto-oncogene tyrosine-protein kinase Src (Homo sapiens) (UniProt P12931); assay: Inhibition of cSRC (unknown origin) at 10 uM; in short: as §1
# [10] = target: Induced myeloid leukemia cell differentiation protein Mcl-1 (Homo sapiens) (UniProt Q07820); assay: Inhibition of basal level Mcl1 phosphorylation in human MDA-MB-231 cells at 1 uM by ELISA; format: cell-based
# Chain of Induced myeloid leukemia cell differentiation protein Mcl-1 (Homo sapiens) (Q07820 whole entry): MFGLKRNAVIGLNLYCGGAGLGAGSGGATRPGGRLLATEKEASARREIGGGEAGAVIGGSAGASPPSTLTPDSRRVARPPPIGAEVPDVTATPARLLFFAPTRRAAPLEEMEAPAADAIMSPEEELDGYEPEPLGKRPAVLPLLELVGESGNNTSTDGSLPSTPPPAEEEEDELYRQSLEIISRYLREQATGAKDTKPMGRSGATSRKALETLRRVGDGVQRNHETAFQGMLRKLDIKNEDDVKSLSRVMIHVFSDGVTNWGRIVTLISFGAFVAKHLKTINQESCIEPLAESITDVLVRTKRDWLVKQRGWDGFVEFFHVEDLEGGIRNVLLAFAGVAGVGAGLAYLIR
# [11] = target: Epidermal growth factor receptor (Homo sapiens) (UniProt P00533); assay: Inhibition of EGF-induced EGFR phosphorylation at Tyr845 in human MCF7 cells at 1 uM by ELISA; format: cell-based
# [12] = target: Signal transducer and activator of transcription 3 (Homo sapiens) (UniProt P40763); assay: Inhibition of basal level STAT3 phosphorylation in human MDA-MB-231 cells at 1 uM by ELISA; format: cell-based
# Chain of Signal transducer and activator of transcription 3 (Homo sapiens) (P40763 whole entry): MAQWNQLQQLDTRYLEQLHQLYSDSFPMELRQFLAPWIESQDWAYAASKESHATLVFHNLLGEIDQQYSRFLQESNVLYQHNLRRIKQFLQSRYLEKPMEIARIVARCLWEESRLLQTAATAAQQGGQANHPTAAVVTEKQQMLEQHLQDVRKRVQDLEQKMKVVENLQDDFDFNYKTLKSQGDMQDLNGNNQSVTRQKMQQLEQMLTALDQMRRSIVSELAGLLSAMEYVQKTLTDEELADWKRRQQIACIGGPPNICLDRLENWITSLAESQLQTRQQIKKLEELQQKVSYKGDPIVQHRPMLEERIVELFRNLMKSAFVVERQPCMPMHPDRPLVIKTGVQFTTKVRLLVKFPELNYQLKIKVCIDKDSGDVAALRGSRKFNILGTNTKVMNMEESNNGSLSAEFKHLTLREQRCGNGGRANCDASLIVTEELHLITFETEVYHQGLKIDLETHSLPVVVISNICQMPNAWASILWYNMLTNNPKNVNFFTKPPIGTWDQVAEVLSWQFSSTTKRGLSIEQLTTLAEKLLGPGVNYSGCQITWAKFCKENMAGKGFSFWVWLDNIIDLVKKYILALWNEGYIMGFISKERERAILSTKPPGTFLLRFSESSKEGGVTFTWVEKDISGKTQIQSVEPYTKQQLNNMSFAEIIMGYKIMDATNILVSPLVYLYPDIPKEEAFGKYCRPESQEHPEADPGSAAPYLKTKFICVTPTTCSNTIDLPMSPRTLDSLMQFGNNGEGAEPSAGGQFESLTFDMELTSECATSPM
# MDA-MB-231 [13] = assay: Induction of apoptosis in human […] cells assessed as caspase 3 activation at 2.5 to 7.5 uM by Caspase-Glo assay; format: functional, cell-based
# In short: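 Caspase-8, -9 and -3 activities measured with Caspase-Glo 8, 9 and 3 kits; mean ± SEM from three independent experiments.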
# [14] = target: Phosphodiesterase 4 (Homo sapiens) (UniProt P27815+Q08499+Q07343+Q08493); assay: Inhibition of PDE4 CAT (unknown origin) activity at 1 to 10 uM; format: protein assay
# In short: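 Recombinant PDE isoform activity was read by fluorescence polarization. A binding reagent complexes with the nucleotide monophosphate that the phosphodiesterase generates from cAMP/cGMP, and this raises the polarization of the labelled substrate. Reference standards were PDE1A3 10µM IBMX, PDE2A3 1nM BAY 60-7550, PDE3CAT 1µM cilostazol, PDE4CAT rolipram, PDE5CAT 0.1µM sildenafil, PDE7A […], PDE8A1 10µM BRL-50481, PDE9A1 1µM SB 36216 and PDE11A1 dipyridamole.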
# [15] = target: Focal adhesion kinase 1 (Homo sapiens) (UniProt Q05397); assay: Inhibition of basal level FAK phosphorylation at Tyr397 in human MDA-MB-231 cells at 1 uM by ELISA; format: cell-based
# Chain of Focal adhesion kinase 1 (Homo sapiens) (Q05397 2-1052 limits assumed): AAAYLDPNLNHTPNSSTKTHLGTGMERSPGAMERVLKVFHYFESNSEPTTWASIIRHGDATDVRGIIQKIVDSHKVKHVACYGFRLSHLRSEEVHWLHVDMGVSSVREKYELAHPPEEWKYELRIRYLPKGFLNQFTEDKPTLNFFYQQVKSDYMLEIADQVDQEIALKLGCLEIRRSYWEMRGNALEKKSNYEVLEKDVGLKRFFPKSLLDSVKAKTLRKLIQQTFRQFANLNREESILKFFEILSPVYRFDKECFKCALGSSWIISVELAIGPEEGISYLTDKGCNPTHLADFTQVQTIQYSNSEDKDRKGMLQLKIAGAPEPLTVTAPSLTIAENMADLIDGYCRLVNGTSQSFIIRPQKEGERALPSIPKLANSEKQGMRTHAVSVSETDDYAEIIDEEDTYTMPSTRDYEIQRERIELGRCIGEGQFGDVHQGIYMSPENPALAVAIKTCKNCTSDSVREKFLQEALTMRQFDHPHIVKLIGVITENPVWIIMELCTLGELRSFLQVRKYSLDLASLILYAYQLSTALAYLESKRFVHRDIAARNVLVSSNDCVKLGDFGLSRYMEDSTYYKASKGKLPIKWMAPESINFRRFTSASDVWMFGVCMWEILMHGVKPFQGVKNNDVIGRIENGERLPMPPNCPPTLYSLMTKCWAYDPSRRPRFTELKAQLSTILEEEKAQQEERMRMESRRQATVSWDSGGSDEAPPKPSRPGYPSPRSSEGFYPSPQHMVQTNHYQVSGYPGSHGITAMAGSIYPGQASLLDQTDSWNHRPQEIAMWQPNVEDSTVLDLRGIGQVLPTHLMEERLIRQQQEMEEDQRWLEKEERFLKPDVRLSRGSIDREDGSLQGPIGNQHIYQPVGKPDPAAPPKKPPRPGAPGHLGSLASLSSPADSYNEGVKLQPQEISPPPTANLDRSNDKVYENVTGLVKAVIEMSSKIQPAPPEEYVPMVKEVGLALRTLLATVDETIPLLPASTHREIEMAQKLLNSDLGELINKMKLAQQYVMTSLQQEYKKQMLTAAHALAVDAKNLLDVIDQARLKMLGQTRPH
# MDA-MB-231 [16] = assay: Antiproliferative activity against human […] cells assessed as absence of growth recovery treated > 5 uM for 24 hrs followed by maintained in drug free medium for 72 hrs by MTT assay; format: functional, cell-based
# MDA-MB-231 [17] = assay: Cell cycle arrest in human […] cells assessed as accumulation at G1 phase at 7.5 uM by propidium iodide staining by FACS analysis (reference value: 63.74%); format: functional
# HEK293 = assay: Antiproliferative activity against HEK293 cells after 24 hrs by MTT assay; format: functional, cell-based; conditions: Homo sapiens, HEK293, 24 h
# In short: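 MTT viability: cells seeded at 1×10^4 per well in DMEM with 10% FBS, left to adhere overnight, then serum-starved 4 h. Compounds were given at a range of doses, with 0.1% DMSO vehicle as control. EC50 was taken from dose-response curves spanning 100nM-50µM. Data are mean ± SEM from at least three independent experiments.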
# MCF7 [18] = assay: Antitumor activity against human MCF7 cells xenografted in NIH-3 mouse assessed as reduction in tumor volume at 16 mg/kg, po for 29 days relative to control; format: functional; conditions: MCF7, 696 h
# In short: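 MCF-7 cells (5x10^6 in 100μl PBS) injected intraperitoneally into NIH-III nude mice; after tumor induction, groups of n=10 dosed orally daily for 29 days at 8 or 16 mg/kg/day in 1% carboxymethyl cellulose (vehicle controls). Tumor diameter by vernier calipers every third day; volume = π/6×d³ (d mean diameter).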
# MDA-MB-231 [19] = assay: Cell cycle arrest in human […] cells assessed as accumulation at G1 phase at 2.5 uM by propidium iodide staining by FACS analysis (reference value: 63.74%); format: functional
# MDA-MB-231 [20] = assay: Cell cycle arrest in human […] cells assessed as accumulation at G2 phase at 5 uM by propidium iodide staining by FACS analysis (reference value: 22.74%); format: functional
# MDA-MB-231 [21] = assay: Cell cycle arrest in human […] cells assessed as accumulation at S phase at 7.5 uM by propidium iodide staining by FACS analysis (reference value: 13.72%); format: functional
# MCF7 [22] = assay: Cell cycle arrest in human […] cells assessed as accumulation at G1 phase at 5 uM by propidium iodide staining by FACS analysis (reference value: 62.88%); format: functional
# [23] = Safety index, ratio of IC50 for human MCF10A cells to EC50 for human HCT116 cells; format: toxicity, cell-based, MCF-10A; conditions: MCF10A cells versus HCT116 cells, read-out: Ratio IC50/EC50
# In short: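 Safety index is the IC50 in the normal cells divided by the EC50 in the cancer cells. Both values come from MTT assays: cells in DMEM with 10% FBS, serum-starved 4 h, then exposed to compound across a 100nM-50µM dose range with 0.1% DMSO as vehicle control.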
# Chain of Plasminogen activator inhibitor 1 (Homo sapiens) (P05121 whole entry): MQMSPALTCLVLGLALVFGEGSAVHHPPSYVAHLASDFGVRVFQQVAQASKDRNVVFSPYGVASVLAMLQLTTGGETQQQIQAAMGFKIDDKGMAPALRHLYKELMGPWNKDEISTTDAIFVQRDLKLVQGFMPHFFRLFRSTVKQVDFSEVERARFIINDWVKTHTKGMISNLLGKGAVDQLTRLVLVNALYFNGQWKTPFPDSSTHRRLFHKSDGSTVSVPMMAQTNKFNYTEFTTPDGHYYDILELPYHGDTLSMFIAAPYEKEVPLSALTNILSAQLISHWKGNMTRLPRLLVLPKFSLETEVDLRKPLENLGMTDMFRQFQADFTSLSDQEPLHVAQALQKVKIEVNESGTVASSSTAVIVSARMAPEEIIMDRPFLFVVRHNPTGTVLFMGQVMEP
smiles,measurement,setting,value
CCN(CC)CCO/N=C(\c1ccc(SC)cc1)c1cccc2ccccc12,inhibition,[1],Active
same,Activity,MCF7 [2],Active
same,inhibition,[3],Active
same,inhibition,MCF7 [4],inactive
same,inhibition,MDA-MB-231 [5],Active
same,inhibition,[6],inactive
same,Activity,MDA-MB-231 [7],Active
same,inhibition,[8],Active
same,inhibition,[9],inactive
same,inhibition,[10],Active
same,inhibition,[11],Active
same,inhibition,[12],inactive
same,Activity,MDA-MB-231 [13],Active
same,inhibition,[14],inactive
same,inhibition,[15],Active
same,Activity,MDA-MB-231 [16],Active
CCN(CC)CCO/N=C(\c1ccc(SC)cc1)c1cccc2ccccc12.O=C(O)C(=O)O,Activity,MDA-MB-231 [17],91.17%
same,pIC50,HEK293,4.70
same,inhibition in vivo at 16 mg/kg,MCF7 [18],50%
same,Activity,MDA-MB-231 [19],80.13%
same,Activity,MDA-MB-231 [20],8.5%
same,Activity,MDA-MB-231 [21],2.74%
same,Activity,MCF7 [22],74.66%
same,selectivity ratio,[23],2.5

# Reference: ChEMBL document CHEMBL3352791, “Thioaryl naphthylmethanone oxime ether analogs as novel anticancer agents” (J Med Chem, 2014)
